Measured values from publication PMC5755971 (Journal of the American Chemical Society, 2017).
Where a SMILES comes first, the peptide text is derived from it. [ ]: non-standard residue; d: D form. Dolaproine = CO[C@@H]([C@@H]1CCCN1)[C@@H](C)C(=O)O; Dil = CC[C@H](C)[C@H](NC)[C@@H](CC(=O)O)OC; NMeV = CN[C@H](C(=O)O)C(C)C

Experiments:
human CD22 = conditions: cited from earlier work
Daudi cells [1] = experiment: cytotoxicity assay for ligand-toxin conjugates; assay type: cell-based; conditions: read-out: EC50 (cytotoxicity), 72h, MTT
Daudi cells [2] = experiment: uptake of ligand-FITC conjugates by Daudi cells in pure mouse serum; assay type: cell-based; conditions: 60 min, 37 °C
Procedure, shortened: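 FITC-labelled ligand conjugates serially diluted and incubated with ~10^6 Daudi B cells in 100 uL pure mouse serum for 60 min at 37 °C. Cells washed twice in HBSS; uptake read by flow cytometry and curve-fitted.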

hCD22 [3] = target: T1, hCD22 (Homo sapiens, UniProt P20273); experiment: flow cytometry competitive binding assay, Neu5Gc-PAA to hCD22-CHO cells
T1 sequence (P20273 20-847): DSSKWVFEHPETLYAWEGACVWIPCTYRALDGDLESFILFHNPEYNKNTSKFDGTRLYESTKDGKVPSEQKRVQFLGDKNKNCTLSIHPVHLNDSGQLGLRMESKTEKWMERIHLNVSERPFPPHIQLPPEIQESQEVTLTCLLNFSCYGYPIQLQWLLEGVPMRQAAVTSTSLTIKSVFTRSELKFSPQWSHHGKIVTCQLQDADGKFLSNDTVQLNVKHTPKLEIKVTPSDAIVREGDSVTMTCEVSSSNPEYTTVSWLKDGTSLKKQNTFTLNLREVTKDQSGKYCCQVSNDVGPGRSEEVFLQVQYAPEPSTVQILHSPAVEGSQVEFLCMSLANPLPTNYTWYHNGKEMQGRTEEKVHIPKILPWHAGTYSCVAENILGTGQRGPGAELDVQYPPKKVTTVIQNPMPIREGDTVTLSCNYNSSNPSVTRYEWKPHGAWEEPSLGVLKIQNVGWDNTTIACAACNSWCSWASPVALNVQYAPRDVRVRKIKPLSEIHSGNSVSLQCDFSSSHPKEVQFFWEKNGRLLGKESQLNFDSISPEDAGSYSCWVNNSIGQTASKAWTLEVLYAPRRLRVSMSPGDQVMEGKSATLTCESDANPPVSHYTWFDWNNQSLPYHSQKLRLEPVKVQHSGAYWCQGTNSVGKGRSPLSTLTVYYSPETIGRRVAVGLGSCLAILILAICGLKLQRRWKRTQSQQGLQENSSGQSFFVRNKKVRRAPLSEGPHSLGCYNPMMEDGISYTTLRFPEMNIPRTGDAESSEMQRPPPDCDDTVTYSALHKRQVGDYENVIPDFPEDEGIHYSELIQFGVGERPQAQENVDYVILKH
Procedure, shortened: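 Serial dilutions of sialoside ligands, quantified by periodate-resorcinol assay, mixed in cold HBSS/0.5% BSA with biotinylated Neu5Gcα2–6LacNAc-PAA (1 MDa, 1 μg/mL). ~10^6 hCD22-CHO cells added; 40 min, 4 °C, dark. Two washes, then streptavidin-PE (1:1000) for 30 min at 4 °C. Read by flow cytometry. Triplicate titrations; IC50 from curve fit, 0% = no polymer, 100% = polymer without competitor.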

hCD22 [4] = target: T1, hCD22; conditions: equilibrium dialysis at 4° C; cited from earlier work

For `O=C(CF)N[C@H]1[C@H]([C@H](O)[C@H](O)CNC(=O)c2cccc(Oc3ccccc3)c2)OC(O)(C(=O)O)C[C@@H]1O` (stereo partly shown) [1c, 9-N-m-phenoxybenzamide-Neu5FAc], the “affinity for human CD22” value (human CD22) is listed as “low micromolar range”.
`CC[C@H](C)[C@@H]([C@@H](CC(=O)N1CCC[C@H]1[C@H](OC)[C@@H](C)C(=O)N[C@@H](Cc1ccccc1)C(=O)O)OC)N(C)C(=O)[C@@H](NC(=O)[C@@H](NC)C(C)C)C(C)C` [MMAF, monomethyl auristatin F] (H-[NMeV]V[Dil][Dolaproine]F-OH) showed an EC50 (Daudi cells [1]) of 0.2 µM.
In the case of `CC(=O)NC1C(NC(=O)C[C@H](NC(=O)[C@H](C)NC(=O)[C@@H](NC(=O)[C@@H](N)CCCCN)C(C)C)C(=O)N[C@@H](CCCCN)C(=O)N[C@H](C(=O)O)[C@@H](C)O)OC(CO)C(OC2OC(CO)C(OC3OC(COC4OC(CO)C(O)C(O)C4OC4OC(CO)C(OC5OC(COC6(C(=O)[O-])CC(O)C(NC(C)=O)C([C@H](O)[C@H](O)CO)O6)C(O)C(O)C5O)C(O)C4NC(C)=O)C(O)C(OC4OC(CO)C(O)C(O)C4OC4OC(CO)C(OC5OC(COC6(C(=O)[O-])CC(O)C(NC(C)=O)C([C@H](O)[C@H](O)CO)O6)C(O)C(O)C5O)C(O)C4NC(C)=O)C3O)C(O)C2NC(C)=O)C1O.[Na+].[Na+]` (stereo partly shown) [SGP], the “binding/uptake by Daudi cells” value (Daudi cells [2]) is reported as “weak or no binding/uptake” and the “fold higher binding affinity for hCD22 compared to the monovalent ligand (6′SLN)” value (hCD22 [3]) is reported as “three-fold higher”.
For Neu5Acα2–6Galβ1–4GlcNAc [6′SLN], the IC50 (hCD22 [3]; competition with Neu5Gc-PAA, 40 min, 4 °C) is listed as 62 µM and the Kd (hCD22 [4]) is listed as 32 µM.
For `CC(=O)NC1C(O)CC(O)(C(=O)O)OC1C(O)C(O)CNC(=O)c1ccc(-c2ccccc2)cc1` (stereo not shown) [1a, 9-N-biphenyl carboxamide-Neu5Ac], the “affinity for human CD22” value (human CD22) is given as “low micromolar range”.
